Experimental data from different studies.
Each line is one published result; the experiments were not run side by side.
SLC22A8: Organic anion transporter 3 (SLC22A8, Homo sapiens, UniProt Q8TCC7)

| Structure (SMILES) | tested on | assay | system | conditions | endpoint | result |
| --- | --- | --- | --- | --- | --- | --- |
| CON=C(N)c1ccc(-c2ccc(-c3ccc(C(N)=NOC)cc3)o2)cc1 | Cytochrome P450 4F3 (CYP4F3, Homo sapiens, UniProt Q08477) | enzyme activity, substrate |  |  | Km | 3.2 µM |
| CC(C)(O)c1ccccc1-c1ccc2[nH]c(/C=C/c3ccc(C(F)(F)F)cc3)nc2c1 |  |  | male human, plasma | oral, 5 mg, single dose, fasted, healthy volunteers | AUC(0-t) | 971 ng·h/mL |
| CCc1nc2c(C)cc(N3CCN(CC(=O)N4CC(O)C4)CC3)cn2c1N(C)c1nc(-c2ccc(F)cc2)c(C#N)s1 |  |  | human, plasma | oral, 1500 mg, single dose, fed, healthy volunteers | AUC(0-inf) | 168000 ng·h/mL |
| CN(C(=O)n1cnc(-c2ccc[n+]([O-])c2)c1)C1CCCCC1 | SLC22A8 | transporter uptake, inhibitor | HEK293 | 3 µg/mL | inhibition | 10% |
| COc1ccc([C@@H]2CN(C(=O)[C@@H](O)CO)C[C@@]2(C)[C@@H](C)O)cc1OC1CN(c2ccc(C)cn2)C1 |  |  | human, plasma | oral, 20 mg, single dose, healthy volunteers | AUC(0-inf) | 4090 ng·h/mL |
| CC(=O)O[C@H]1C(=O)[C@@]2(C)[C@H]([C@H](OC(=O)c3ccccc3)[C@]3(O)C[C@H](OC(=O)[C@H](O)[C@@H](NC(=O)c4ccccc4)c4ccccc4)C(C)=C1C3(C)C)[C@]1(OC(C)=O)CO[C@@H]1C[C@@H]2O | Bel-7402 | cell growth or viability, MTT |  | 48 h | IC50 | 28.2 µM |
| O=C(O)CSc1nnc(Br)n1-c1ccc(C2CC2)c2ccccc12 | SLC22A8 | transporter uptake, inhibitor, radiometric |  | 5 µM, 1 h, oocytes | inhibition | 64% |
| CC(C)n1cc(C#N)c2cc(-n3cc(C(=O)O)cn3)ccc21 |  |  | human, plasma | oral, 200 mg, single dose, fed | AUC(0-t) | 43700 ng·h/mL |
| CC(C)(C)c1ccc(O)c(CN(Cc2cc(C(C)(C)C)ccc2O)C2CCC(NC(N)=O)CC2)c1 (stereo not shown) |  |  | male C57BL/6 mouse, brain | intraperitoneal, 5 mg/kg, single dose | tissue/plasma ratio | 0.68 |
| CCCCNc1cc(C(=O)O)cc(S(N)(=O)=O)c1Oc1ccccc1 | SLC22A8 | transporter uptake, inhibitor, radiometric |  | 200 µM, 1 h, oocytes | inhibition | 97% |
